Measurements published in ChEMBL document CHEMBL1629547, “Zidovudine impairs adipogenic differentiation through inhibition of clonal expansion” (Antimicrob Agents Chemother, 2008).
Active and inactive are the calls of the source. The calls are words filed in the database; no cut-off is given here.

Key:
Homo sapiens = test: Antiproliferative activity against human subcutaneous preadipocyte assessed as [3H]thymidine incorporation at 6 uM; format: functional
Method in brief: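 Primary human subcutaneous preadipocytes (collagenase-digested abdominal fat, kept in DMEM-Ham's F-12 1:1 with 10% FBS and 172 µM ascorbate 2-phosphate) were given drug or vehicle for 24 h. [3H]thymidine was then added for a further 24 h, and cells were filter-harvested and counted by beta counter (cpm). There were 4 to 16 replicates per experiment, in at least 3 independent experiments.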

Mus musculus [1] = species on record: Mus musculus; test: Antiproliferative activity against mouse 3T3-F442A cells assessed as [3H]thymidine incorporation at 0.1 uM; format: functional, cell-based
Mus musculus [2] = species on record: Mus musculus; test: Induction of adipocyte differentiation in mouse 3T3-F442A cells assessed as triglyceride accumulation at 6 uM on day 9 by oil red O staining relative to control; format: functional, cell-based
Method in brief: (§1)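 Drug was added to 3T3-F442A cells only after clonal expansion was complete. On day 9 cells were fixed in formalin and stained with 0.0021% Oil red O in 60% isopropanol. Dye was extracted with 100% isopropanol and fluorescence read at 495 nm. Data are from four independent experiments, ANOVA with Bonferroni versus control.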

Mus musculus [3] = species on record: Mus musculus; test: Induction of adipocyte differentiation in mouse 3T3-F442A cells assessed as C/EBPalpha mRNA expression on day 6 by RT-PCR analysis; format: functional, cell-based
[4] = Antiproliferative activity against mouse 3T3-F442A cells assessed as [3H]thymidine incorporation at 180 uM; format: functional
[5] = Antiproliferative activity against mouse 3T3-F442A cells assessed as [3H]thymidine incorporation at 3 uM; format: functional
3T3-F442A (Mus musculus) [6] = test: Induction of preadipocyte differentiation in mouse 3T3-F442A cells assessed as C/EBPalpha mRNA expression on day 6 by RT-PCR analysis
3T3-F442A [7] = test: as above
[8] = Cytotoxicity against mouse 3T3-F442A cells at 1 uM after 8 days by trypan blue staining
Mus musculus [9] = species on record: Mus musculus; test: Induction of preadipocyte differentiation in mouse 3T3-F442A cells assessed as triglyceride accumulation at 3 uM after 9 days by oil red O staining relative to control; format: functional, cell-based
Method in brief: (§2)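 Drug was present while 3T3-F442A cells differentiated. On day 9 cells were fixed in 10% formalin and stained with 0.0021% (wt/vol) Oil red O in 60% isopropanol. Cells were dried, dye extracted with 100% isopropanol, and fluorescence read at 495 nm. Data are from three independent experiments, Mann-Whitney U test versus control.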

Mus musculus [10] = species on record: Mus musculus; test: Induction of adipocyte differentiation in mouse 3T3-F442A cells assessed as PPARgamma mRNA expression on day 6 by RT-PCR analysis; format: functional, cell-based
Mus musculus [11] = species on record: Mus musculus; test: Antiproliferative activity against mouse 3T3-F442A cells assessed as mtDNA depletion; format: functional, cell-based
Mus musculus [12] = species on record: Mus musculus; test: Induction of adipocyte differentiation in mouse 3T3-F442A cells assessed as triglyceride accumulation at 1 uM on day 9 by oil red O staining relative to control; format: functional, cell-based; method in brief: as §1
[13] = Antiproliferative activity against mouse 3T3-F442A cells assessed as [3H]thymidine incorporation at 1 uM; format: functional
Mus musculus [14] = species on record: Mus musculus; test: Induction of preadipocyte differentiation in mouse 3T3-F442A cells assessed as adiponectin mRNA expression on day 9 by RT-PCR analysis; format: functional, cell-based
Method in brief: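 3T3-F442A preadipocytes were exposed to drug or vehicle from day −7, induced on day 0 and differentiated to day +9, when RNA was taken. Adiponectin mRNA was measured by real-time RT-PCR (42 cycles, 94/55/72°C) against transferrin receptor as calibrator. RNA and cDNA were pooled; there were three independent experiments with triplicate PCR each.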

Mus musculus [15] = species on record: Mus musculus; test: Antiproliferative activity against mouse 3T3-F442A cells assessed as [3H]thymidine incorporation; format: functional, cell-based
3T3-F442A (Mus musculus) [16] = test: Induction of preadipocyte differentiation in mouse 3T3-F442A cells assessed as PPARgamma mRNA expression on day 4 by RT-PCR analysis
3T3-F442A [17] = test: as above
Mus musculus [18] = species on record: Mus musculus; test: Induction of preadipocyte differentiation in mouse 3T3-F442A cells assessed as triglyceride accumulation at 0.1 uM after 9 days by oil red O staining relative to control; format: functional, cell-based; method in brief: as §2
Mus musculus [19] = species on record: Mus musculus; test: Induction of preadipocyte differentiation in mouse 3T3-F442A cells assessed as triglyceride accumulation at 6 uM after 9 days by oil red O staining relative to control; format: functional, cell-based; method in brief: as §2
[20] = Cytotoxicity against mouse 3T3-F442A cells at 6 uM after 8 days by trypan blue staining
[21] = Antiproliferative activity against mouse 3T3-F442A cells assessed as [3H]thymidine incorporation at 6 uM; format: functional

**Q.** Which Activity (Homo sapiens) does the source give for `Cc1cn([C@H]2C[C@H](N=[N+]=[N-])[C@@H](CO)O2)c(=O)[nH]c1=O` [ZIDOVUDINE] here?
**A.** The Activity was “Active”.

**Q.** And the Activity (Mus musculus [1])?
**A.** Its Activity is “inactive”.

**Q.** What about the Activity (Mus musculus [2]) of the same compound?
**A.** The Activity was “inactive”.

**Q.** What about the Activity (Mus musculus [3]) of the same compound?
**A.** The Activity was “inactive”.

**Q.** What about the Activity [4] of the same compound?
**A.** The Activity was 30%.

**Q.** What about the Activity [5] of the same compound?
**A.** Its Activity is 30%.

**Q.** And the Activity (3T3-F442A (Mus musculus) [6])?
**A.** Its Activity is “Active”.

**Q.** And the Activity (3T3-F442A [7])?
**A.** The Activity was “Active”.

**Q.** What about the Activity [8] of the same compound?
**A.** The Activity was “Non-toxic”.

**Q.** What about the Activity (Mus musculus [9]) of the same compound?
**A.** Its Activity is “inactive”.

**Q.** What about the Activity (Mus musculus [10]) of the same compound?
**A.** Its Activity is “inactive”.

**Q.** What about the Activity (Mus musculus [11]) of the same compound?
**A.** Its Activity is “inactive”.

**Q.** And the Activity (Mus musculus [12])?
**A.** The Activity was “inactive”.

**Q.** And the Activity [13]?
**A.** Its Activity is 30%.

**Q.** What about the Activity (Mus musculus [14]) of the same compound?
**A.** The Activity was “Active”.

**Q.** And the Activity (Mus musculus [15])?
**A.** The Activity was “Active”.

**Q.** And the Activity (3T3-F442A (Mus musculus) [16])?
**A.** The Activity was “Active”.

**Q.** And the Activity (3T3-F442A [17])?
**A.** The Activity was “Active”.

**Q.** And the Activity (Mus musculus [18])?
**A.** The Activity was “inactive”.

**Q.** And the Activity (Mus musculus [19])?
**A.** Its Activity is “Active”.

**Q.** And the Activity [20]?
**A.** The Activity was “Non-toxic”.

**Q.** And the Activity [21]?
**A.** The Activity was 30%.
